Test results published in PMC6072465 (MedChemComm, 2017).

Legend:
[1] = test system: HCT116 (human colon carcinoma) cancer cells; assay: Oxygen consumption, Seahorse XF-96 Analyzer; type: cell-based; settings: incubation for 24 hours
Procedure, shortened: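 HCT116 cells grown in DMEM with 10% heat-inactivated FCS and penicillin/streptomycin at 37 °C, 5% CO2. About 15 000 cells/well adhered overnight, then were exposed to test compounds for 24 h. Cells were washed and held 1 h at 37 °C without CO2 in unbuffered DMEM (5 mM glucose, 2 mM glutamine, pH 7.4). Basal OCR was read, then sequential oligomycin, CCCP, and rotenone/antimycin A. Rates normalized to total well protein.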

[2] = test system: HCT116 cells; assay: Cytochrome c release from mitochondria to cytosol; type: cell-based, human; settings: concentration 3.5 μM
[3] = test system: caspase-3 in HCT116 cells; assay: Caspase-3 activity with fluorogenic substrate DEVD-AMC, HCT116 cells; type: cell-based, human; settings: compared with betulinic acid
[4] = test system: caspase-3 in TET21N cells; assay: Caspase-3 activity with fluorogenic substrate DEVD-AMC, TET21N cells; type: cell-based, human; settings: compared with betulinic acid

| Structure (SMILES) | effect on mitochondrial respiration (oxygen consumption) [1] | release of cytochrome c from the mitochondria to the cytosol [2] | activation of caspase-3 [3] | activation of caspase-3 [4] |
| --- | --- | --- | --- | --- |
| C=C(C)[C@@H]1CC[C@]2(C(=O)O)CC[C@]3(C)[C@H](CC[C@@H]4[C@@]5(C)CC[C@H](O)C(C)(C)[C@@H]5CC[C@]43C)[C@@H]12 [BA, betulinic acid, reference compound] | ineffective | failed to trigger the release of cytochrome c | – | – |
| C=C(C)[C@@H]1CC[C@]2(C(=O)OCCOCCOCC[P+](c3ccccc3)(c3ccccc3)c3ccccc3)CC[C@]3(C)[C@H](CC[C@@H]4[C@@]5(C)CC[C@H](OC(C)=O)C(C)(C)[C@@H]5CC[C@]43C)[C@@H]12.[Br-] [compound 7, 8′-(Triphenylphosphonio-3′,6′-dioxaoctan-1′-yl)-3β-acetoxylup-20(29)-en-28-oate bromide] | suppressed respiration in a concentration-dependent manner | – | – | – |
| C=C(C)[C@@H]1CC[C@]2(C(=O)OCCOCCOCC[P+](c3ccccc3)(c3ccccc3)c3ccccc3)CC[C@]3(C)[C@H](CC[C@@H]4[C@@]5(C)CC[C@H](O)C(C)(C)[C@@H]5CC[C@]43C)[C@@H]12.[Br-] [compound 9, 9′-(Triphenylphosphonio-3′,6′-dioxaoctan-1′-yl)-3β-hydroxylup-20(29)-en-28-oate bromide] | suppressed respiration in a concentration-dependent manner | – | considerably surpassed betulinic acid in the caspase-3 activation | considerably surpassed betulinic acid in the caspase-3 activation |
